# Measured values reported in ChEMBL document CHEMBL1208737, “Synthesis and in vitro evaluation of N-alkyl-3-hydroxy-3-(2-imino-3-methyl-5-oxoimidazolidin-4-yl)indolin-2-one analogs as potential anticancer agents” (2010).
# What was measured:
# Format in all cases: functional
# HT-29 = assay: Growth inhibition of human HT-29 cells by sulforhodamine B assay
# How it was run: (§1)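 Five-dose response testing across a 57-line human tumour panel (leukemia, non-small cell lung, colon, CNS, melanoma, ovarian, renal, prostate, breast), done after a single-dose primary screen run per the NCI method. Effect plotted against log10 molar drug concentration for each cell line. GI50 is the concentration giving a 50% reduction in net protein increase versus control cells.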
# UACC-257 = assay: Growth inhibition of human UACC257 cells by sulforhodamine B assay
# How it was run: (§2)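 Part of a 57-line human tumour cell panel run at five doses. Growth effect was plotted against log10 molar drug concentration for each cell line. GI50 is the concentration giving a 50% reduction in net protein increase relative to untreated control cells, read from the dose-response curve.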
# HL-60(TB) = assay: Growth inhibition of human HL-60(TB) cells by sulforhodamine B assay; how it was run: as §1
# NCI-H23 = assay: Growth inhibition of human NCI-H23 cells by sulforhodamine B assay; how it was run: as §1
# SK-MEL-5 = assay: Growth inhibition of human SK-MEL-5 cells by sulforhodamine B assay; how it was run: as §1
# LOX IMVI = assay: Growth inhibition of human LOXIMVI cells by sulforhodamine B assay
# How it was run: (§3)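 Five-dose response testing across the 57-line human tumour panel. Growth effect was plotted against log10 drug concentration for each cell line. GI50 is the molar concentration giving a 50% reduction in net protein increase relative to untreated control cells. TGI (total growth inhibition) and LC50 (concentration lethal to 50% of cells) were read from the same curves.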
# OVCAR-3 = assay: Growth inhibition of human OVCAR-3 cells by sulforhodamine B assay; how it was run: as §1
# K562 = assay: Growth inhibition of human K562 cells by sulforhodamine B assay; how it was run: as §1
# TK-10 = assay: Growth inhibition of human TK10 cells by sulforhodamine B assay; how it was run: as §2
# SF-268 = assay: Growth inhibition of human SF268 cells by sulforhodamine B assay; how it was run: as §1
# [1] = Growth inhibition of human Hs 578T cells by sulforhodamine B assay; how it was run: as §1
# SK-MEL-28 = assay: Growth inhibition of human SK-MEL-28 cells by sulforhodamine B assay; how it was run: as §1
# SN12C = assay: Growth inhibition of human SN12C cells by sulforhodamine B assay; how it was run: as §1
# MCF7 = assay: Growth inhibition of human MCF7 cells by sulforhodamine B assay; how it was run: as §1
# OVCAR-4 = assay: Growth inhibition of human OVCAR4 cells by sulforhodamine B assay; how it was run: as §1
# CCRF-CEM = assay: Growth inhibition of human CCRF-CEM cells by sulforhodamine B assay; how it was run: as §1
# EKVX = assay: Growth inhibition of human EKVX cells by sulforhodamine B assay; how it was run: as §1
# Malme-3M = assay: Growth inhibition of human MALME-3M cells by sulforhodamine B assay; how it was run: as §1
# NCI-H322M = assay: Growth inhibition of human NCI-H322M cells by sulforhodamine B assay; how it was run: as §1
# NCI/ADR-RES = assay: Growth inhibition of human NCI/ADR-RES cells by sulforhodamine B assay; how it was run: as §1
# A498 = assay: Growth inhibition of human A498 cells by sulforhodamine B assay; how it was run: as §1
# HOP-62 = assay: Growth inhibition of human HOP62 cells by sulforhodamine B assay; how it was run: as §1
# SK-OV-3 = assay: Growth inhibition of human SKOV3 cells by sulforhodamine B assay; how it was run: as §1
# UO-31 = assay: Growth inhibition of human UO31 cells by sulforhodamine B assay; how it was run: as §2
# HCT-116 = assay: Growth inhibition of human HCT116 cells by sulforhodamine B assay; how it was run: as §1
# SF-295 = assay: Growth inhibition of human SF295 cells by sulforhodamine B assay; how it was run: as §1
# PC-3 = assay: Growth inhibition of human PC3 cells by sulforhodamine B assay; how it was run: as §1
# HCT-15 = assay: Growth inhibition of human HCT15 cells by sulforhodamine B assay; how it was run: as §1
# MOLT-4 = assay: Growth inhibition of human MOLT4 cells by sulforhodamine B assay; how it was run: as §1
# HCC 2998 = assay: Growth inhibition of human HCC2998 cells by sulforhodamine B assay; how it was run: as §1
# T47D = assay: Growth inhibition of human T47D cells by sulforhodamine B assay; how it was run: as §2
# NCI-H226 = assay: Growth inhibition of human NCI-H226 cells by sulforhodamine B assay; how it was run: as §1
# A549 = assay: Growth inhibition of human A549 cells by sulforhodamine B assay; how it was run: as §3
# SF-539 = assay: Growth inhibition of human SF539 cells by sulforhodamine B assay; how it was run: as §1
# OVCAR-5 = assay: Growth inhibition of human OVCAR5 cells by sulforhodamine B assay; how it was run: as §1
# SNB-75 = assay: Growth inhibition of human SNB75 cells by sulforhodamine B assay; how it was run: as §1
# SNB-19 = assay: Growth inhibition of human SNB19 cells by sulforhodamine B assay; how it was run: as §1
# IGROV-1 = assay: Growth inhibition of human IGROV1 cells by sulforhodamine B assay; how it was run: as §1
# BT-549 = assay: Growth inhibition of human BT549 cells by sulforhodamine B assay; how it was run: as §1
# OVCAR-8 = assay: Growth inhibition of human OVCAR8 cells by sulforhodamine B assay; how it was run: as §1
# COLO 205 = assay: Growth inhibition of human COLO205 cells by sulforhodamine B assay; how it was run: as §1
# CAKI-1 = assay: Growth inhibition of human Caki1 cells by sulforhodamine B assay; how it was run: as §1
# SW-620 = assay: Growth inhibition of human SW620 cells by sulforhodamine B assay; how it was run: as §1
# [2] = read-out: LC50 (the source's name)
structure (smiles),measurement,setting,value
COc1ccc(CN2C(=O)C(O)(C3C(=O)NC(=N)N3C)c3cc(Cl)ccc32)cc1 (stereo not drawn),GI50,HT-29,1380 nM
same,LC50,HT-29,44.1 µM
same,GI50,UACC-257,1430 nM
same,LC50,UACC-257,19.4 µM
same,GI50,HL-60(TB),3.22 µM
same,LC50,HL-60(TB),> 100 µM
same,GI50,NCI-H23,4.74 µM
same,LC50,NCI-H23,> 100 µM
same,GI50,SK-MEL-5,22.6 µM
same,CC50,SK-MEL-5; [2],> 100 µM
same,GI50,LOX IMVI,750 nM
same,TGI,LOX IMVI,11.8 µM
same,CC50,LOX IMVI; [2],60 µM
same,GI50,OVCAR-3,2080 nM
same,CC50,OVCAR-3; [2],11.5 µM
same,GI50,K562,5.04 µM
same,CC50,K562; [2],> 100 µM
same,GI50,TK-10,4.11 µM
same,CC50,TK-10; [2],> 100 µM
same,GI50,SF-268,3.31 µM
same,CC50,SF-268; [2],64.9 µM
same,GI50,[1],2040 nM
same,CC50,[1]; [2],> 100 µM
same,GI50,SK-MEL-28,50.3 µM
same,CC50,SK-MEL-28; [2],> 100 µM
same,GI50,SN12C,5.94 µM
same,CC50,SN12C; [2],> 100 µM
same,GI50,MCF7,3.22 µM
same,LC50 (concentration killing 50% of starting cells),MCF7,> 100 µM
same,GI50,OVCAR-4,5.52 µM
same,CC50,OVCAR-4; [2],> 100 µM
same,GI50,CCRF-CEM,2060 nM
same,CC50,CCRF-CEM; [2],> 100 µM
same,GI50,EKVX,28.5 µM
same,LC50,EKVX,> 100 µM
same,GI50,Malme-3M,29.6 µM
same,CC50,Malme-3M; [2],> 100 µM
same,GI50,NCI-H322M,14.3 µM
same,CC50,NCI-H322M; [2],> 100 µM
same,GI50,NCI/ADR-RES,1880 nM
same,CC50,NCI/ADR-RES; [2],36.5 µM
same,GI50,A498,34.5 µM
same,CC50,A498; [2],> 100 µM
same,GI50,HOP-62,5.12 µM
same,CC50,HOP-62; [2],> 100 µM
same,GI50,SK-OV-3,30.1 µM
same,CC50,SK-OV-3; [2],> 100 µM
same,GI50,UO-31,4.15 µM
same,CC50,UO-31; [2],> 100 µM
same,GI50,HCT-116,3000 nM
same,LC50,HCT-116,34.5 µM
same,GI50,SF-295,3.71 µM
same,CC50,SF-295; [2],> 100 µM
same,GI50,PC-3,4.27 µM
same,CC50,PC-3; [2],> 100 µM
same,GI50,HCT-15,12.6 µM
same,LC50 (concentration killing 50% of starting cells),HCT-15,> 100 µM
same,GI50,MOLT-4,2940 nM
same,CC50,MOLT-4; [2],> 100 µM
same,GI50,HCC 2998,18.7 µM
same,LC50,HCC 2998,73.9 µM
same,GI50,T47D,13.5 µM
same,LC50,T47D,> 100 µM
same,GI50,NCI-H226,26.8 µM
same,CC50,NCI-H226; [2],> 100 µM
same,GI50,A549,190 nM
same,LC50,A549,10.9 µM
same,TGI,A549,1960 nM
same,GI50,SF-539,3.12 µM
same,CC50,SF-539; [2],79.1 µM
same,GI50,OVCAR-5,34.9 µM
same,CC50,OVCAR-5; [2],> 100 µM
same,GI50,SNB-75,3.39 µM
same,CC50,SNB-75; [2],> 100 µM
same,GI50,SNB-19,17.2 µM
same,CC50,SNB-19; [2],> 100 µM
same,GI50,IGROV-1,2590 nM
same,CC50,IGROV-1; [2],> 100 µM
same,GI50,BT-549,2980 nM
same,LC50,BT-549,54.9 µM
same,GI50,OVCAR-8,1350 nM
same,CC50,OVCAR-8; [2],17.2 µM
same,GI50,COLO 205,14.3 µM
same,CC50,COLO 205; [2],> 100 µM
same,GI50,CAKI-1,1980 nM
same,CC50,CAKI-1; [2],> 100 µM
same,GI50,SW-620,2590 nM
same,CC50,SW-620; [2],49.6 µM
